Assay results pooled from the literature.
Protocols differ between the studies behind these lines.
GLP2R: Glucagon-like peptide 2 receptor (GLP2R, Homo sapiens, UniProt O95838)
Melanocortin receptor 4: Melanocortin receptor 4 (Mus musculus, UniProt P56450)
Tspo: Translocator protein (Tspo, Rattus norvegicus, UniProt P16257)
LDHA: L-lactate dehydrogenase A chain (LDHA, Homo sapiens, UniProt P00338)

SMILES	target	assay	conditions	quantity	result
CC[C@H](C)[C@H](NC(=O)[C@H](Cc1ccccc1)NC(=O)[C@H](CCC(=O)O)NC(=O)[C@H](CCCCN)NC(=O)[C@H](C)NC(=O)[C@H](C)NC(=O)[C@H](CCC(N)=O)NC(=O)CNC(=O)[C@H](CCC(=O)O)NC(=O)[C@H](CC(C)C)NC(=O)[C@H](Cc1ccc(O)cc1)NC(=O)[C@H](CO)NC(=O)[C@H](CO)NC(=O)[C@@H](NC(=O)[C@H](CC(=O)O)NC(=O)[C@H](CO)NC(=O)[C@@H](NC(=O)[C@H](Cc1ccccc1)NC(=O)[C@@H](NC(=O)CNC(=O)[C@H](CCC(=O)O)NC(=O)[C@H](C)NC(=O)[C@@H](N)Cc1c[nH]cn1)[C@@H](C)O)[C@@H](C)O)C(C)C)C(=O)N[C@@H](C)C(=O)N[C@@H](Cc1c[nH]c2ccccc12)C(=O)N[C@@H](CC(C)C)C(=O)N[C@H](C(=O)N[C@@H](CCCCN)C(=O)NCC(=O)N[C@@H](CCCN=C(N)N)C(=O)NCC(=O)O)C(C)C	GLP2R	reporter gene, agonist, luciferase	–	EC50	> 1 µM
CSCC[C@H](NC(=O)[C@@H](NC(=O)[C@@H](N)Cc1ccc(O)cc1)C(C)C)C(=O)NCC(=O)N[C@@H](Cc1c[nH]cn1)C(=O)N[C@@H](Cc1ccccc1)C(=O)N[C@@H](CCCNC(=N)N)C(=O)N[C@@H](Cc1c[nH]c2ccccc12)C(=O)N[C@@H](CC(=O)O)C(=O)N[C@@H](CCCNC(=N)N)C(=O)O	Melanocortin receptor 4	reporter gene, agonist	–	EC50	0.66 µM
CNC(=O)[C@@]12C[C@@H]1[C@@H](n1cnc3c(NC)nc(C#Cc4ccccc4)nc31)[C@H](O)[C@@H]2O	Tspo	ligand displacement, radioligand	–	Ki	> 10 µM
CC[C@H](C)[C@H](NC(=O)[C@H](CO)NC(=O)[C@H](Cc1ccc(O)cc1)NC(=O)[C@H](CC(=O)O)NC(=O)[C@H](CO)NC(=O)[C@@H](NC(=O)[C@H](Cc1ccccc1)NC(=O)[C@@H](NC(=O)CNC(=O)[C@H](CCC(=O)O)NC(=O)[C@H](C)NC(=O)[C@@H](N)Cc1ccc(O)cc1)[C@@H](C)O)[C@@H](C)CC)C(=O)N[C@@H](C)C(=O)N[C@@H](CCSC)C(=O)N[C@@H](CC(=O)O)C(=O)N[C@@H](CCCCN)C(=O)N[C@H](C(=O)N[C@@H](Cc1c[nH]cn1)C(=O)N[C@@H](CCC(N)=O)C(=O)N[C@@H](CCC(N)=O)C(=O)N[C@@H](CC(=O)O)C(=O)N[C@@H](Cc1ccccc1)C(=O)N[C@H](C(=O)N[C@@H](CC(N)=O)C(=O)N[C@@H](Cc1c[nH]c2ccccc12)C(=O)N[C@@H](CC(C)C)C(=O)N[C@@H](CC(C)C)C(=O)N[C@@H](C)C(=O)N[C@@H](CCC(N)=O)C(=O)N[C@@H](CCCCN)C(=O)NCC(=O)N[C@@H](CCCCN)C(=O)N[C@@H](CCCCN)C(=O)N[C@@H](CC(N)=O)C(=O)N[C@@H](CC(=O)O)C(=O)N[C@@H](Cc1c[nH]c2ccccc12)C(=O)N[C@@H](CCCCN)C(=O)N[C@@H](Cc1c[nH]cn1)C(=O)N[C@@H](CC(N)=O)C(=O)N[C@H](C(=O)N[C@H](C(=O)N[C@@H](CCC(N)=O)C(=O)O)[C@@H](C)O)[C@@H](C)CC)C(C)C)[C@@H](C)CC	GLP2R	reporter gene, agonist, luciferase	–	EC50	> 1 µM
O=C(O)CC(=O)C(=O)O	LDHA	binding, fluorescence	–	Kd	642 µM
N=C(N)NCCC[C@H](NC(=O)[C@H](CC(=O)O)NC(=O)[C@H](Cc1c[nH]c2ccccc12)NC(=O)[C@H](CCCNC(=N)N)NC(=O)[C@@H](N)Cc1ccccc1)C(=O)N[C@@H](Cc1ccccc1)C(=O)NCC(=O)O	Melanocortin receptor 4	reporter gene, agonist	–	EC50	47.4 µM
CNC(=O)[C@@]12C[C@@H]1[C@@H](n1cnc3c(NC4CC4c4ccccc4)nc(C#Cc4ccccc4)nc31)[C@H](O)[C@@H]2O (mixture of isomers)	Tspo	ligand displacement, radioligand	–	Ki	> 10 µM
O=C(OC[C@H]1OC[C@H](OC(=O)c2cc(O)c(O)c(O)c2)[C@@H](O)[C@@H]1O)c1cc(O)c(O)c(O)c1	Replicase polyprotein 1ab, main protease (rep, Severe acute respiratory syndrome coronavirus 2, UniProt P0DTD1)	binding, SPR	–	Kd	1.18 µM
CSCC[C@H](NC(=O)[C@@H](NC(=O)[C@@H](N)Cc1ccc(O)cc1)C(C)C)C(=O)NCC(=O)N[C@@H](Cc1c[nH]cn1)C(=O)N[C@@H](Cc1ccccc1)C(=O)O	Melanocortin receptor 4	reporter gene, agonist	–	EC50	> 100 µM
Cc1nc2ccc(NC(=O)CCNC(=O)CCCc3ccc(CC(C(=O)O)C(=O)O)cc3)cc2s1	LDHA	binding, SPR	–	Kd	0.058 µM
CNc1nc(C#Cc2ccccc2)nc2c1ncn2[C@H]1[C@H](O)[C@H](O)[C@@H]2C[C@@H]21	Tspo	ligand displacement, radioligand	–	Ki	> 10 µM
Cc1cc2nc3c(=O)[nH]c(=O)nc-3n(C[C@H](O)[C@H](O)[C@H](O)COP(=O)(O)OP(=O)(O)OC[C@H]3O[C@@H](n4cnc5c(N)ncnc54)[C@H](O)[C@@H]3O)c2cc1C	Dihydrolipoyl dehydrogenase, mitochondrial (DLD, Homo sapiens, UniProt P09622)	binding	lysate	Kd	0.641 µM
CC/C=C\C/C=C\C/C=C\C/C=C\C/C=C\CCCC(=O)O	Peroxisome proliferator-activated receptor delta (PPARD, Homo sapiens, UniProt Q03181)	reporter gene, agonist, luciferase	–	EC50	90.5 µM
CSCC[C@H](NC(=O)[C@@H](NC(=O)[C@@H](N)Cc1ccc(O)cc1)C(C)C)C(=O)NCC(=O)O	Melanocortin receptor 4	reporter gene, agonist	–	EC50	> 100 µM
CNC(=O)[C@@]12C[C@@H]1[C@@H](n1cnc3c(NCc4cccc(Cl)c4)nc(Cl)nc31)[C@H](O)[C@@H]2O	Tspo	ligand displacement, radioligand	–	Ki	> 10 µM
